According to ChEMBL document CHEMBL1141435, “Serinocyclins A and B, cyclic heptapeptides from Metarhizium anisopliae” (J Nat Prod, 2007):

What was measured:
[1] = tested on: Saccharomyces cerevisiae; assay: Antifungal activity against Saccharomyces cerevisiae at 10 ug/disc after 48 hrs by disc diffusion assay; assay type: functional; details: read-out: IZ
In short: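 Yeast grown on 1% yeast extract, 2% peptone, 1.5% agar with either 2% dextrose or 2% glycerol. Plates were spread with 0.5 mL of a suspension in H2O adjusted to OD600 0.5 and dried 1 h. Samples went onto 7 mm paper disks in 10 µL MeOH, air-dried 1 h. Zones were read every 24 h for 4 days. Filipin at 10 µg/disk was the positive control, MeOH and formic acid the negatives.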

[2] = tested on: Colletotrichum; assay: Antifungal activity against Colletotrichum acutatum at 10 ug/disc after 48 hrs by disc diffusion assay; assay type: functional; details: read-out: IZ
In short: (§1)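 Fungal targets grown on potato dextrose agar plates (9 cm), each spread with 0.6 mL of a conidial suspension (ca. 1 × 10^6 conidia/mL H2O) and dried 1 h. Samples went onto 7 mm filter paper disks in 10 µL MeOH, air-dried 1 h, then placed on the plates. Inhibition zones were read every 24 h for 4 days. Filipin at 10 µg/disk was the positive control, MeOH and formic acid at 10 µL/disk the negatives.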

[3] = tested on: Escherichia coli; assay: Antibacterial activity against Escherichia coli at 10 ug/disc after 48 hrs by disc diffusion assay; assay type: functional; details: read-out: IZ
In short: (§2)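 Target strains grown on nutrient agar plates (9 cm), each spread with 0.6 mL of a 24 h nutrient broth culture and dried 1 h. Samples went onto 7 mm filter paper disks in 10 µL MeOH and were air-dried 1 h before placement. Inhibition zones were checked every 24 h for 4 days. Tetracycline at 10 µg/disk was the positive control, MeOH and formic acid at 10 µL/disk the negatives.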

[4] = tested on: Bacillus cereus; assay: Antibacterial activity against Bacillus cereus at 10 ug/disc after 48 hrs by disc diffusion assay; assay type: functional; details: read-out: IZ; in short: as §2
[5] = tested on: Botrytis; assay: Antifungal activity against Botrytis cinerea at 10 ug/disc after 48 hrs by disc diffusion assay; assay type: functional; details: read-out: IZ; in short: as §1
[6] = tested on: Beauveria bassiana; assay: Antifungal activity against Beauveria bassiana at 10 ug/disc after 48 hrs by disc diffusion assay; assay type: functional; details: read-out: IZ; in short: as §1
[7] = tested on: Aedes aegypti; assay: Induction of locomotory deffect in Aedes aegypti Rockefeller larvae after 24 hrs; assay type: functional, organism-based
In short: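 Eggs hatched under vacuum for 30 min and larvae kept at 25 °C in tap water with liver powder suspension. At 24 h posthatch, 7–11 larvae per well of a 24-well plate were placed in 0.9 mL food/water. Treatments were added in 100 µL distilled water, and effects were scored 24 h later.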

SMILES: CN(C)[C@@H]1C(O)=C(C(N)=O)C(=O)[C@@]2(O)C(O)=C3C(=O)c4c(O)cccc4[C@@](C)(O)[C@H]3C[C@@H]12 [TETRACYCLINE]
- zone of inhibition at 10 µg/disc [1]: > 5 mm
- zone of inhibition at 10 µg/disc [2]: > 5 mm
- zone of inhibition at 10 µg/disc [3]: > 5 mm
- zone of inhibition at 10 µg/disc [4]: > 5 mm
- zone of inhibition at 10 µg/disc [5]: > 5 mm
- zone of inhibition at 10 µg/disc [6]: > 5 mm

SMILES: NCC[C@H](O)C[C@H]1NC(=O)[C@H](CO)NC(=O)[C@@H]2C[C@@H](O)CN2C(=O)C2(CC2)NC(=O)[C@H](CO)NC(=O)[C@@H](CO)NC(=O)CCNC1=O [SERINOCYCLIN A]
- EC50 [7]: 59 ppm

SMILES: CCCCC[C@@H](O)[C@H]1C(=O)O[C@H](C)[C@@H](O)/C=C/C=C/C=C/C=C/C=C(\C)[C@@H](O)C[C@H](O)C[C@H](O)C[C@H](O)C[C@H](O)C[C@H](O)C[C@@H]1O [FILIPIN]
- zone of inhibition at 10 µg/disc [1]: > 5 mm
- zone of inhibition at 10 µg/disc [2]: > 5 mm
- zone of inhibition at 10 µg/disc [3]: > 5 mm
- zone of inhibition at 10 µg/disc [4]: > 5 mm
- zone of inhibition at 10 µg/disc [5]: > 5 mm
- zone of inhibition at 10 µg/disc [6]: > 5 mm
